The source made the active and inactive calls. The rule behind the calls is not given here.
Test system: not listed separately
Experiment: OD600 growth after T7 infection, EV36 – E. coli EV36 K1, powder samples, selectivity assay for bacterial capsule biogenesis inhibitors, dose response (AID 504349)
Settings: E. coli EV36 K1, T7 phage lysis, OD600 3 h; at 100 µM (top of the series)
In short: (§1)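 Probe or stimulus: T7 phage infection; assay system: E. coli EV36 K1:K-12 hybrid cells; input: overnight bacterial culture diluted 1:100 into each well; measure: phage lysis inhibition from OD600; schedule: 1.5 h compound at 37 °C, 3 h after T7; compound dosing: dose series 0.39–100 µM final, 1% DMSO; technique: absorbance at 600 nm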

Row | SMILES | phage lysis inhibition (viability)
1 | COc1ccc(OC)c(-c2cc(C(=O)O)c3cc4ccccc4cc3n2)c1 | 99% (inactive)
2 | O=C(O)c1cc(-c2c[nH]c3ccccc23)nc2cc3ccccc3cc12 | 101% (inactive)
3 | Cc1cc(C)c2c(=O)c(-c3cc(C(=O)O)c4cc5ccccc5cc4n3)coc2c1 | 107% (inactive)
4 | O=C(O)c1cc(-c2cccc(Cl)c2)nc2cc3ccccc3cc12 | 101% (inactive)
5 | C=CCOc1ccc(C2c3c(oc4ccccc4c3=O)C(=O)N2CCCN2CCOCC2)cc1 (stereo not given) | 97.4% (inactive)
6 | Cc1ccc(C2c3c(oc4cc(C)c(C)cc4c3=O)C(=O)N2CCCN2CCOCC2)cc1 (stereo not given) | 91.7% (inactive)

Test system: E. coli EV36 K1, T7 phage lysis, OD600 3 h
Experiment: as above
Settings: not given
In short: as §1

Row | SMILES | IC50
7 | O=C(ONc1ccc(N=NC(=O)c2ccccc2O)cc1)c1ccccc1 | < 0.39 µM
8 | CC1(C(=O)O)CCC(C(=O)Nc2ccc3ccccc3c2)C1(C)C (stereo not given) | 8.5 µM
9 | CC1=NN2C(=N)/C(=C\c3ccc(SCc4ccco4)o3)C(=O)N=C2S1 | 1.5 µM
10 | O=C(COc1ccc(Cl)cc1Cl)Nc1ccc(C(=O)Nc2ccccc2C(=O)O)cc1 | 2.9 µM
11 | O=C(NCc1cc([N+](=O)[O-])ccc1O)c1cccnc1Sc1ccccc1Cl | 1.8 µM
12 | O=C(Nc1ccncc1)c1ccc2ncsc2c1 | < 0.39 µM
13 | O=C(NCc1cc([N+](=O)[O-])ccc1O)c1cccnc1Sc1ccccc1 | 4.6 µM
14 | CCOc1ccc(-c2cc(NC(=O)c3c(F)cccc3F)c(C(=O)O)s2)cc1 | < 0.39 µM
15 | COc1ccc2nc(NC(=O)c3ccc(Br)s3)sc2c1 | < 0.39 µM

Reference: PubChem BioAssay AID504349 (Southern Research Specialized Biocontainment Screening …, 2011)
